Calls of active or inactive are those of the source. The rule behind the calls is not given here.
What was measured:
[1] = target: T1, Neutrophil elastase (Homo sapiens) (UniProt P08246); assay: Inhibition of human leucocyte elastase at 20 ug/mL
T1 sequence (whole entry): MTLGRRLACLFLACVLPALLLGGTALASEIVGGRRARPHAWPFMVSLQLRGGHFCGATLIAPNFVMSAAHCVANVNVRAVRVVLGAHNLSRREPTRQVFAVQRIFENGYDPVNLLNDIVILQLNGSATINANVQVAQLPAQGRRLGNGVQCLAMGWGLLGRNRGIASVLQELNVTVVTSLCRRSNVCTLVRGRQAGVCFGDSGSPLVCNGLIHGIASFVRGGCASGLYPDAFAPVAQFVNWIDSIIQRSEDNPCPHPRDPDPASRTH
Summary of the method: (§1)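 Human leukocyte elastase at 40 nM in reaction, with substrate Suc-Ala-Pro-Ala-AMC. A commercial elastase inhibitor serves as control. 50 mM Tris-HCl pH 7.2 with 15% glycerol, 60 min at 37 °C. Fluorescence read at 370/460 nm. Compounds are added from 10 mg/mL DMSO stock. Quenching is assessed on free AMC in the assay buffer.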

[2] = target: Plasminogen (Homo sapiens) (UniProt P00747); assay: Inhibition of human plasmin at 20 ug/mL
Plasminogen (Homo sapiens), sequence (P00747 97-580 limits assumed): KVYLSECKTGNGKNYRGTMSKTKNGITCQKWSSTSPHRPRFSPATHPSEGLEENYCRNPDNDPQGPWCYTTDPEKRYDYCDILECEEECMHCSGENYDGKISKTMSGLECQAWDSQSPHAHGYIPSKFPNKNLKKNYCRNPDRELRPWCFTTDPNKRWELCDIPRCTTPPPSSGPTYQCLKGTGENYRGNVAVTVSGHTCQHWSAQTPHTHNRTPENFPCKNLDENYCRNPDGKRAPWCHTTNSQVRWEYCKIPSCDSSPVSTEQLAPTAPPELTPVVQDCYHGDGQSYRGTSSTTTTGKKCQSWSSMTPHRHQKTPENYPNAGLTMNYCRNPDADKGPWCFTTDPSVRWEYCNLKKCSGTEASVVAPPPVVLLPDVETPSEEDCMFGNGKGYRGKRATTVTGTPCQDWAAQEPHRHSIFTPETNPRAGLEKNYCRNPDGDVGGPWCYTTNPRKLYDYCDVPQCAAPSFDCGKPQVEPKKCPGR
Plasminogen (Homo sapiens), sequence (P00747 581-810 limits assumed): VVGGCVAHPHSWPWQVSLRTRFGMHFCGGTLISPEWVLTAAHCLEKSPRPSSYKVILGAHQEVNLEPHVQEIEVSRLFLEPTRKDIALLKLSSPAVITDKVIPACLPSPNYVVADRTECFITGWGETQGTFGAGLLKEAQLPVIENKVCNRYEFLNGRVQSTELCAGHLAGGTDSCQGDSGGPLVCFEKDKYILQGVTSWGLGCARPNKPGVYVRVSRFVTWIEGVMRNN
Summary of the method: (§2)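 Plasmin from human plasma, 165 pM in reaction, with fluorogenic H-Ala-Phe-Lys-AMC. α2-Antiplasmin serves as the control inhibitor. Run in 50 mM Tris-HCl pH 7.2, 15% glycerol, 60 min at 37 °C. Read-out is AMC fluorescence at ex/em 370/460 nm. Compounds come from 10 mg/mL DMSO stock. Quenching is checked with free AMC in the same buffer.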

[3] = target: T2, Chymotrypsin-C (Homo sapiens) (UniProt Q99895); assay: Inhibition of human Serine protease chymotrypsin at 20 ug/mL
T2 sequence (whole entry): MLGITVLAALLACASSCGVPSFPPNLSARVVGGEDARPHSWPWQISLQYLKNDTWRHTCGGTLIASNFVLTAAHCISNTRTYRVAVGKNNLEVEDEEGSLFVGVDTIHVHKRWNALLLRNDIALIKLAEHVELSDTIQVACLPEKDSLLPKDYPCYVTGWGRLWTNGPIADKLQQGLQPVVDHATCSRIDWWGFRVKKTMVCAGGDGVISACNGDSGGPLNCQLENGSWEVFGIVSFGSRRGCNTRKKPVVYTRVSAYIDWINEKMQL
Summary of the method: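 Fluorogenic substrate Suc-Ala-Ala-Pro-Phe-AMC. Chymostatin serves as the control inhibitor. Reaction in 50 mM Tris-HCl pH 7.2 with 15% glycerol, incubated 60 min at 37 °C. AMC fluorescence is read at ex/em 370/460 nm. Compounds are from DMSO stock, 10 mg/mL. Compound quenching is checked against free AMC in the same buffer.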

[4] = target: T1, Neutrophil elastase (Homo sapiens); assay: Evaluated for percent inhibition of human leucocyte elastase at 20 ug/mL; NA means not active; summary of the method: as §1
[5] = target: Plasminogen (Homo sapiens) (UniProt P00747); assay: Evaluated for percent inhibition of human plasmin at 20 ug/mL; NA means not active; summary of the method: as §2

| Structure (SMILES) | inhibition [1] | inhibition [2] | inhibition [3] | inhibition [4] | inhibition [5] |
| --- | --- | --- | --- | --- | --- |
| CC(C)C[C@H](NC(=O)[C@@H](NC(=O)N[C@@H](Cc1ccccc1)C(=O)O)C1CCNC(=N)N1)C(=O)N[C@H](C=O)Cc1ccccc1 (stereo partly drawn) |  |  | 95% | inactive | inactive |
| CC(C)(C)C(=O)CN1C(=O)C(=O)c2ccccc21 | 51% | 55% | 85% |  |  |
| NC(=O)CN1C(=O)C(=O)c2ccccc21 | 3% | 29% | 5% |  |  |
| O=C1C(=O)N(CC(=O)N2CCN(C(=O)Nc3cccc4ccccc34)CC2)c2ccc(Cl)cc21 | 74% | 80% | 82% |  |  |
| CCCCOC(=O)Nc1cccc(NC(=O)NC(=O)N2CCN(C(=O)CN3C(=O)C(=O)c4cc([N+](=O)[O-])ccc43)CC2)c1 | 94% | 82% | 87% |  |  |

Results, then the compound that gave them:

| inhibition [1] | inhibition [2] | inhibition [3] | inhibition [4] | inhibition [5] | Structure (SMILES) |
| --- | --- | --- | --- | --- | --- |
| 90% | 89% | 83% |  |  | O=C(CN1C(=O)C(=O)c2ccccc21)c1ccc(F)cc1 |
| 45% | 84% | 94% |  |  | Cc1ccc(C(=O)CN2C(=O)C(=O)c3ccccc32)cc1 |
| 64% | 86% | 97% |  |  | O=C(CN1C(=O)C(=O)c2cc(OC(F)(F)F)ccc21)c1ccc2ccccc2c1 |
| 26% | 57% | 77% |  |  | N#Cc1cccc(NC(=O)N2CCN(C(=O)CN3C(=O)C(=O)c4cc(OC(F)(F)F)ccc43)CC2)c1 |
| 56% | 87% | 89% |  |  | O=C(CN1C(=O)C(=O)c2ccccc21)c1ccc(Cl)cc1 |
| 79% | 77% | 79% |  |  | O=C1C(=O)N(CC(=O)N2CCN(C(=O)Nc3cccc4ccccc34)CC2)c2ccc(OC(F)(F)F)cc21 |

From ChEMBL document CHEMBL1132805, “Parallel synthesis of isatin-based serine protease inhibitors” (Bioorg Med Chem Lett, 2000)
